Screens from PubChem.
Hits are enriched below; roughly 5.1% of the tested compounds scored in any of these assays.
BAP1 inh: human BAP1 deubiquitinase inhibition; calls only at 20 µM; AID 436; hit rate 0.48% among 72,000; recombinant BAP1, Ub-AMC hydrolysis fluorescence kinetic; stronger effect = lower value;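 active means activity remaining at or below 50% of control, provided the compound also passes the data quality filters; inactive means the rest, including low values that fail the filters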;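 further: 100% = DMSO wells rate and 0% = substrate alone blank rate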
Target sequence (Q92560 whole entry, looked up): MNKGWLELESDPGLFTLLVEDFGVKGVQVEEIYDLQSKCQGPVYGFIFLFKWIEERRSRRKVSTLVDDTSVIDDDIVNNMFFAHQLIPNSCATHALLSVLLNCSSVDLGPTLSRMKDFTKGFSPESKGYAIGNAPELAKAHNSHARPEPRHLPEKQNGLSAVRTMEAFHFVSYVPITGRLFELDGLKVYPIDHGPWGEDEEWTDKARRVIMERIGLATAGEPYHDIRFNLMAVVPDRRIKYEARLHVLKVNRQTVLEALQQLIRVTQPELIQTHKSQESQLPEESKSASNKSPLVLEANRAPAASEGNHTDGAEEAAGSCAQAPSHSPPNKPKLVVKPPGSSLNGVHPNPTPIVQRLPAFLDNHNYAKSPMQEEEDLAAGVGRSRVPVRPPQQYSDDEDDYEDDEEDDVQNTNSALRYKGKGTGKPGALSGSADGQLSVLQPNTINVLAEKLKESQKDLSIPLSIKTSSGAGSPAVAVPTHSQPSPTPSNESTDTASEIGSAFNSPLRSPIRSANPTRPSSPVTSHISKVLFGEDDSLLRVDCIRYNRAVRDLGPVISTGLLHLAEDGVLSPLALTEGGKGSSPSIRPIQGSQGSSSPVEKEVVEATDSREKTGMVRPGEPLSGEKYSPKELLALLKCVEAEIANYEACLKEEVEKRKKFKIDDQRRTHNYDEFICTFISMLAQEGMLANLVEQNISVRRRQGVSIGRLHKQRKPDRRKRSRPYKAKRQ
ERa SRC1 inh: ER-alpha (human) coactivator binding inhibition; P03372; AID 629; inhibition, % at 25.6 µM; hit rate 1.7% among 86,000; TR-FRET ER-alpha LBD / SRC-1 peptide, estradiol-bound; in the data active means inhibition above about 50%;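 further: 0% = receptor plus peptide control and 100% = peptide only without receptor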
SF-1 act: activates the human nuclear receptor SF-1. AID 522. hit rate 1.9% among 65,000. Q13285. CHO-K1 Gal4-SF-1 LBD luciferase reporter; % increase over DMSO SF-1-specific signal. activation, % at 10 µM;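 active means activation above the mean activation of all tested compounds plus 3 SD, cut at about 50% in these data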
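Assay system: CHO-K1 cells co-transfected with Gal4 DBD–human SF-1 LBD, 5xGal4 luciferase reporter / Input: 4,000 cells per well / Incubation: 20 h compound exposure at 37 °C after 1 h cell settling / Detection: SteadyLite luciferase luminescence / Control set: DMSO negative control and −SF1 background wells / Replication: one test per compound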
ERa SRC1 pot: ER-alpha (human) coactivator binding potentiation; P03372; TR-FRET ERalpha-LBD/SRC-Cy5 coactivator binding, 2 h; 100 = basal binding, no effect; coactivator binding (% of control), % at 25.6 µM; hit rate 1.3% among 86,000; in the data active means activity above about 200%;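 further: binding measured in presence of low estradiol as agonist stimulus; 0% = peptide alone without receptor and 100% = receptor with peptide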
RORA act: RORA (human) activation. P35398. activation, % at 10 µM. AID 560. hit rate 1.5% among 65,000. CHO-K1 Gal4-RORA LBD luciferase reporter, luminescence; percent increase over mock-subtracted basal signal;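 active means activation above the mean of all tested compounds plus 3 SD, cut at about 49% in these data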;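 further: 0% = DMSO-treated RORA cells and 100% = added signal equal to DMSO minus mock-transfected cells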
ERb SRC1 inh: blocks coactivator binding to human estrogen receptor beta; Q92731; TR-FRET ER-beta LBD / SRC1-Cy5 peptide binding; receptor agonist-loaded with 1 µM estradiol; inhibition, % at 25.6 µM; hit rate 1.3% among 86,000;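 active means compounds whose percent inhibition of the receptor-coactivator binding signal exceeds about 50% in the single-dose screen, limit read from the data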;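 further: 0% = receptor plus peptide wells without compound and 100% = peptide-only wells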
* marks the source's active call; other numbers are inactive results; [ ] = dose if it differs, or a comment.

`Clc1ccc2oc(-c3ccccn3)nc2c1` gave BAP1 inh inactive, ERa SRC1 inh -14, SF-1 act 59*, ERa SRC1 pot 111, RORA act 34 and ERb SRC1 inh -11.
Cc1ccnc(SCC(=O)Nc2oc(-c3ccccc3)c(-c3ccccc3)c2C#N)n1 was read as ERa SRC1 inh -1, SF-1 act 14, ERa SRC1 pot 109, RORA act 7 and ERb SRC1 inh 3.
`COc1ccc(C(=O)N2CCCN(C)CC2)cc1S(=O)(=O)N1CCCc2ccccc21` gave BAP1 inh inactive, ERa SRC1 inh -13, SF-1 act 10, ERa SRC1 pot 225*, RORA act 13 and ERb SRC1 inh -11.
Screening COc1ccc(CNc2ccc(C(=O)O)cc2)cc1 returned BAP1 inh inactive, ERa SRC1 inh -1, SF-1 act 78*, ERa SRC1 pot 102, RORA act 13 and ERb SRC1 inh -1.
`NCCCc1nc2c(ccc3ccccc32)[nH]1` gave BAP1 inh inactive.
For COc1ccc(OCCCSc2ncccn2)cc1 the results were BAP1 inh inactive, ERa SRC1 inh 7, SF-1 act 41, ERa SRC1 pot 115, RORA act 63* and ERb SRC1 inh -2.
For NC1=NC2(CCC(c3ccccc3)CC2)n2c(nc3ccccc32)N1 (configuration not stated) the results were BAP1 inh inactive, ERa SRC1 inh 10, SF-1 act -15, ERa SRC1 pot 75, RORA act 6 and ERb SRC1 inh -14.
Screening COc1cc(C2C(C#N)=C(N)Oc3cc(C)oc(=O)c32)cc2c1OCO2 (configuration not stated) returned BAP1 inh inactive, ERa SRC1 inh 70*, SF-1 act 9, ERa SRC1 pot 101, RORA act -18 and ERb SRC1 inh 62*.
For CCCOc1ccc(-c2nnc(-c3cccs3)o2)cc1 the results were ERa SRC1 inh 15, ERa SRC1 pot 215*[fluorescence artefact?] and ERb SRC1 inh 17.
CCN(CC)CCCN1C(=O)C(=O)/C(=C(/O)c2ccc3c(c2)OCCO3)C1c1ccc(C)o1 (configuration not stated) was read as BAP1 inh active, ERa SRC1 inh -4, SF-1 act 12, ERa SRC1 pot 112, RORA act 24 and ERb SRC1 inh -6.
For CC1CCc2sc(NC(=O)COc3ccc(Cl)cc3)c(C(N)=O)c2C1 (configuration not stated) the results were BAP1 inh inactive.
COc1ccccc1NCCC(=O)OCC(=O)Nc1ccc(Cl)cn1 was read as BAP1 inh inactive, ERa SRC1 inh 4, SF-1 act 3, ERa SRC1 pot 102, RORA act 11 and ERb SRC1 inh 13.
For CCOC(=O)c1cnc2scnn2c1=O the results were BAP1 inh inactive, ERa SRC1 inh -1, SF-1 act -3, ERa SRC1 pot 103, RORA act -11 and ERb SRC1 inh -10.
`c1ccc(COc2ccc(OCCCN3CCCCC3)cc2)cc1` gave ERa SRC1 inh 63*[fluorescence artefact?], ERa SRC1 pot 91 and ERb SRC1 inh -3.
For O=C(Nc1ccccc1C(F)(F)F)C(Cc1ccccc1)N1C(=O)c2ccccc2C1=O (configuration not stated) the results were BAP1 inh inactive.
For Cc1ccccc1-c1nc(-c2cccnc2)no1 the results were BAP1 inh inactive, ERa SRC1 inh -3, SF-1 act 67*, ERa SRC1 pot 98, RORA act 43 and ERb SRC1 inh 1.
COc1ccc(OC)c(N=c2oc3c(OC)cccc3cc2C(=O)NCc2ccco2)c1 was read as BAP1 inh inactive, ERa SRC1 inh 75*[fluorescence artefact?], SF-1 act -2, ERa SRC1 pot 44, RORA act -3 and ERb SRC1 inh 50*[fluorescence artefact?].
`CCOC(=O)Cn1nnnc1CN(Cc1ccccc1)Cc1cc2cc(CC)ccc2[nH]c1=O` gave BAP1 inh inactive, ERa SRC1 inh 3, SF-1 act 20, ERa SRC1 pot 100, RORA act 58* and ERb SRC1 inh -4.
CC(C)(C)C(=O)CNS(=O)(=O)c1ccc(S(=O)(=O)NC2CCCC2)cc1 was read as BAP1 inh inactive, ERa SRC1 inh 6, SF-1 act 19, ERa SRC1 pot 284*[fluorescence artefact?], RORA act -12 and ERb SRC1 inh 2.
Screening CCC(=O)Nc1nc2ccc3nc(C)sc3c2s1 returned BAP1 inh inactive, ERa SRC1 inh 14, SF-1 act 56*, ERa SRC1 pot 82, RORA act 82* and ERb SRC1 inh 9.
For N#CC(C(=O)Nc1ccc(Cl)c(Cl)c1)=C1Nc2ccccc2N1 the results were BAP1 inh inactive, ERa SRC1 inh 79*[fluorescence artefact?], SF-1 act 4, ERa SRC1 pot 46, RORA act 21 and ERb SRC1 inh 70*[fluorescence artefact?].
Cc1[nH]n(C(C)(C)C)c(=O)c1Sc1ccccc1 was read as BAP1 inh inactive, ERa SRC1 inh -13, SF-1 act 1, ERa SRC1 pot 120, RORA act -5 and ERb SRC1 inh -15.
O=c1[nH]c2cc3c(cc2cc1CN(Cc1cccs1)Cc1nnnn1Cc1ccco1)OCCO3 was read as BAP1 inh inactive, ERa SRC1 inh 51*, SF-1 act 9, ERa SRC1 pot 124, RORA act 9 and ERb SRC1 inh 50.
N#Cc1ccccc1S(=O)(=O)N1CCN(c2ccc(S(=O)(=O)N3CCOCC3)cn2)CC1 was read as BAP1 inh inactive, ERa SRC1 inh 7, SF-1 act 7, ERa SRC1 pot 99, RORA act 1 and ERb SRC1 inh -4.
`CC(C)c1cc(N2CCN(C(=O)c3ccco3)CC2)n2c(nc3ccccc32)c1C#N` gave BAP1 inh inactive, ERa SRC1 inh -4, SF-1 act -21, ERa SRC1 pot 112, RORA act -9 and ERb SRC1 inh -4.
`OCCN(CCO)c1ncnc2c1sc1nc(N3CCOCC3)c3c(c12)CCCC3` gave BAP1 inh inactive, ERa SRC1 inh 3, SF-1 act 26, ERa SRC1 pot 107, RORA act 2 and ERb SRC1 inh 6.
For COc1cc2c(cc1OC)CN(Cc1nc3ccsc3c(=O)[nH]1)CC2 the results were BAP1 inh inactive, ERa SRC1 inh 53*[fluorescence artefact?], SF-1 act -6, ERa SRC1 pot 59, RORA act -11 and ERb SRC1 inh 49.
CCCOC(=O)C1=C(C)NC2=C(C(=O)CCC2)C1c1ccccc1OC(C)C (configuration not stated) was read as BAP1 inh inactive.
`O=C(Nc1nnc(-c2ccccc2F)s1)C1CCCO1` (configuration not stated) gave ERa SRC1 inh 7, ERa SRC1 pot 58 and ERb SRC1 inh 33.
CCOCCCNc1nc2c([nH]1)c(=O)n(C)c(=O)n2C was read as BAP1 inh inactive, ERa SRC1 inh -4, SF-1 act -6, ERa SRC1 pot 133, RORA act 17 and ERb SRC1 inh 1.
Screening c1ccc(OCCCN2CCCC2)cc1 returned ERa SRC1 inh -2, ERa SRC1 pot 111 and ERb SRC1 inh 1.
`O=C(COc1ccc(F)cc1)Nc1nccs1` gave BAP1 inh inactive, ERa SRC1 inh 4, SF-1 act 42, ERa SRC1 pot 83, RORA act 102* and ERb SRC1 inh -2.
